Experimental data as given in ChEMBL document CHEMBL1137710, “Synthesis and in vitro antitumor activity of new quinoxaline derivatives” (2009).

Legend:
Format in all cases: functional
MCF7 = experiment: Anticancer activity against human MCF7 cells assessed as cell growth at 100 uM after 48 hrs by sulforhodamine B assay; conditions: MCF7, 48 h, read-out: Activity
SF-268 [1] = experiment: Anticancer activity against human SF268 cells assessed as cell growth at 100 uM after 48 hrs by sulforhodamine B assay; conditions: SF-268, 48 h, read-out: Activity
K562 = experiment: Growth inhibition of human K562 cells after 48 hrs by sulforhodamine B assay; conditions: K562, 48 h
Outline: (§1)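 NCI 60-human-tumor-cell-line panel, with compounds tested over a 5-log dose range. Values are taken from dose-response curves as log10 molar concentrations: GI50 is 50% net growth inhibition, TGI is total growth inhibition, and LC50 is 50% net cell death.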

[2] = Growth inhibition of human […] cells after 48 hrs by sulforhodamine B assay; outline: as §1
NCI-H23 = experiment: Growth inhibition of human NCI-H23 cells after 48 hrs by sulforhodamine B assay; conditions: NCI-H23, 48 h; outline: as §1
NCI-H322M = experiment: Growth inhibition of human NCI-H322M cells after 48 hrs by sulforhodamine B assay; outline: as §1
NCI-H522 = experiment: Growth inhibition of human NCI-H522 cells after 48 hrs by sulforhodamine B assay; conditions: NCI-H522, 48 h; outline: as §1
COLO 205 = experiment: Growth inhibition of human COLO205 cells after 48 hrs by sulforhodamine B assay; conditions: COLO 205, 48 h; outline: as §1
HCT-116 = experiment: Growth inhibition of human HCT116 cells after 48 hrs by sulforhodamine B assay; conditions: HCT-116, 48 h; outline: as §1
SW-620 = experiment: Growth inhibition of human SW620 cells after 48 hrs by sulforhodamine B assay; conditions: SW-620, 48 h
Outline: (§2)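 Run in the NCI 60-human-tumour-cell-line panel, tested over a 5-log dose range. Dose–response curves gave three values per cell line, each as a log10 molar concentration: GI50 (50% inhibition of net cell growth), TGI (total inhibition of net growth) and LC50 (50% net cell death). The mean graph midpoint is the arithmetic mean over all lines, with insensitive lines entered at the highest concentration tested.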

SF-268 [3] = experiment: Growth inhibition of human SF268 cells after 48 hrs by sulforhodamine B assay; conditions: SF-268, 48 h; outline: as §1
SF-295 = experiment: Growth inhibition of human SF295 cells after 48 hrs by sulforhodamine B assay; conditions: SF-295, 48 h; outline: as §1
SNB-19 = experiment: Growth inhibition of human SNB19 cells after 48 hrs by sulforhodamine B assay; conditions: SNB-19, 48 h; outline: as §2
U-251 = experiment: Growth inhibition of human U251 cells after 48 hrs by sulforhodamine B assay; conditions: U-251, 48 h; outline: as §2
LOX IMVI = experiment: Growth inhibition of human LOXIMVI cells after 48 hrs by sulforhodamine B assay; outline: as §1
M14 = experiment: Growth inhibition of human M14 cells after 48 hrs by sulforhodamine B assay; conditions: M14, 48 h; outline: as §1
SK-MEL-2 = experiment: Growth inhibition of human SK-MEL-2 cells after 48 hrs by sulforhodamine B assay; conditions: SK-MEL-2, 48 h; outline: as §1
SK-MEL-28 = experiment: Growth inhibition of human SK-MEL-28 cells after 48 hrs by sulforhodamine B assay; conditions: SK-MEL-28, 48 h; outline: as §1
SK-MEL-5 = experiment: Growth inhibition of human SK-MEL-5 cells after 48 hrs by sulforhodamine B assay; conditions: SK-MEL-5, 48 h; outline: as §1
UACC-62 = experiment: Growth inhibition of human UACC62 cells after 48 hrs by sulforhodamine B assay; conditions: UACC-62, 48 h; outline: as §2
OVCAR-3 = experiment: Growth inhibition of human OVCAR-3 cells after 48 hrs by sulforhodamine B assay; conditions: OVCAR-3, 48 h; outline: as §1
OVCAR-4 = experiment: Growth inhibition of human OVCAR4 cells after 48 hrs by sulforhodamine B assay; conditions: OVCAR-4, 48 h; outline: as §1
OVCAR-5 = experiment: Growth inhibition of human OVCAR5 cells after 48 hrs by sulforhodamine B assay; conditions: OVCAR-5, 48 h; outline: as §1
786-0 = experiment: Growth inhibition of human 786-0 cells after 48 hrs by sulforhodamine B assay; conditions: 786-0, 48 h; outline: as §1
CAKI-1 = experiment: Growth inhibition of human Caki1 cells after 48 hrs by sulforhodamine B assay; conditions: CAKI-1, 48 h; outline: as §1
RXF 393 = experiment: Growth inhibition of human RXF393 cells after 48 hrs by sulforhodamine B assay; conditions: RXF 393, 48 h; outline: as §1
NCI/ADR-RES = experiment: Growth inhibition of human NCI/ADR-RES cells after 48 hrs by sulforhodamine B assay; outline: as §1
MDA-MB-231 = experiment: Growth inhibition of human MDA-MB-231 cells after 48 hrs by sulforhodamine B assay; conditions: MDA-MB-231, 48 h; outline: as §1
[4] = Growth inhibition of human Hs 578T cells after 48 hrs by sulforhodamine B assay; outline: as §1
MDA-MB-435 = experiment: Growth inhibition of human MDA-MB-435 cells after 48 hrs by sulforhodamine B assay; conditions: MDA-MB-435, 48 h; outline: as §1
[5] = read-out: pLC50 (the source's name) (converted)

SMILES: COc1ccc(CNc2nc3cc(N)cc(N)c3nc2-c2ccccc2)cc1
- growth at 100 µM (MCF7): 0%
- growth at 100 µM (SF-268 [1]): 0%
- GI50 (K562): 25.1 µM
- LC50 (K562): > 100 µM
- TGI (K562; read-out: pTGI (converted)): 97.7 µM
- GI50 [2]: 4.17 µM
- LC50 [2]: > 100 µM
- TGI ([2]; read-out: pTGI (converted)): 15.8 µM
- GI50 (NCI-H23): 17 µM
- LC50 (50% net cell kill concentration) (NCI-H23): 70.8 µM
- TGI (NCI-H23; read-out: pTGI (converted)): 34.7 µM
- GI50 (NCI-H322M): 22.9 µM
- LC50 (NCI-H322M): > 100 µM
- TGI (NCI-H322M; read-out: pTGI (converted)): 52.5 µM
- GI50 (NCI-H522): 10 µM
- LC50 (NCI-H522): 47.9 µM
- TGI (NCI-H522; read-out: pTGI (converted)): 21.9 µM
- GI50 (COLO 205): 15.5 µM
- LC50 (50% net cell kill) (COLO 205): 74.1 µM
- TGI (COLO 205; read-out: pTGI (converted)): 33.9 µM
- GI50 (HCT-116): 14.5 µM
- LC50 (concentration causing 50% net cell death) (HCT-116): 52.5 µM
- TGI (HCT-116; read-out: pTGI (converted)): 27.5 µM
- GI50 (SW-620): 12.9 µM
- CC50 (SW-620; [5]): 70.8 µM
- TGI (SW-620; read-out: pTGI (converted)): 30.2 µM
- GI50 (SF-268 [3]): 9.77 µM
- LC50 (SF-268 [3]): 49 µM
- TGI (SF-268 [3]; read-out: pTGI (converted)): 21.9 µM
- GI50 (SF-295): 17.8 µM
- LC50 (50% net cell kill) (SF-295): 58.9 µM
- TGI (SF-295; read-out: pTGI (converted)): 32.4 µM
- GI50 (SNB-19): 41.7 µM
- LC50 (SNB-19): > 100 µM
- TGI (SNB-19; read-out: pTGI (converted)): > 100 µM
- GI50 (U-251): 13.5 µM
- LC50 (50% net cell kill) (U-251): 51.3 µM
- TGI (U-251; read-out: pTGI (converted)): 26.3 µM
- GI50 (LOX IMVI): 13.5 µM
- LC50 (LOX IMVI): 55 µM
- TGI (LOX IMVI; read-out: pTGI (converted)): 27.5 µM
- GI50 (M14): 18.2 µM
- CC50 (M14; [5]): 57.5 µM
- TGI (M14; read-out: pTGI (converted)): 32.4 µM
- GI50 (SK-MEL-2): 14.8 µM
- CC50 (SK-MEL-2; [5]): 57.5 µM
- TGI (SK-MEL-2; read-out: pTGI (converted)): 28.8 µM
- GI50 (SK-MEL-28): 17.4 µM
- CC50 (SK-MEL-28; [5]): 60.3 µM
- TGI (SK-MEL-28; read-out: pTGI (converted)): 32.4 µM
- GI50 (SK-MEL-5): 17.8 µM
- CC50 (SK-MEL-5; [5]): 56.2 µM
- TGI (SK-MEL-5; read-out: pTGI (converted)): 31.6 µM
- GI50 (UACC-62): 14.8 µM
- CC50 (UACC-62; [5]): 58.9 µM
- TGI (UACC-62; read-out: pTGI (converted)): 29.5 µM
- GI50 (OVCAR-3): 2.24 µM
- CC50 (OVCAR-3; [5]): 38.9 µM
- TGI (OVCAR-3; read-out: pTGI (converted)): 7.76 µM
- GI50 (OVCAR-4): 8.13 µM
- CC50 (OVCAR-4; [5]): 47.9 µM
- TGI (OVCAR-4; read-out: pTGI (converted)): 21.4 µM
- GI50 (OVCAR-5): 20.9 µM
- CC50 (OVCAR-5; [5]): > 100 µM
- TGI (OVCAR-5; read-out: pTGI (converted)): 45.7 µM
- GI50 (786-0): 15.1 µM
- CC50 (786-0; [5]): > 100 µM
- TGI (786-0; read-out: pTGI (converted)): 41.7 µM
- GI50 (CAKI-1): 16.2 µM
- CC50 (CAKI-1; [5]): 79.4 µM
- TGI (CAKI-1; read-out: pTGI (converted)): 36.3 µM
- GI50 (RXF 393): 5.37 µM
- CC50 (RXF 393; [5]): 44.7 µM
- TGI (RXF 393; read-out: pTGI (converted)): 18.2 µM
- GI50 (NCI/ADR-RES): 22.9 µM
- CC50 (NCI/ADR-RES; [5]): > 100 µM
- TGI (NCI/ADR-RES; read-out: pTGI (converted)): 83.2 µM
- GI50 (MDA-MB-231): 2.88 µM
- CC50 (MDA-MB-231; [5]): 64.6 µM
- TGI (MDA-MB-231; read-out: pTGI (converted)): 13.8 µM
- GI50 [4]: 26.9 µM
- CC50 [4, 5]: > 100 µM
- TGI ([4]; read-out: pTGI (converted)): > 100 µM
- GI50 (MDA-MB-435): 10 µM
- CC50 (MDA-MB-435; [5]): 46.8 µM
- TGI (MDA-MB-435; read-out: pTGI (converted)): 21.9 µM
